This is a sample that favours compounds with a hit; in the whole collection about 4.1% have one here.
Dynein cargo inh: dynein cargo transport inhibition; z-score, hits read low; AID 1381; 220,000 tested, 0.47% active; 3617.4 mouse cells, GR-EGFP nuclear translocation imaging; test concentration mostly 20 µM; stimulated with dexamethasone, 1 µM; hits give low values;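 active = plate z-score of nuclear minus cytoplasmic receptor signal below a set negative limit, without overly bright fluorescence or cell loss, cut at about -3.5 in these data, passing the limit was not always enough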;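 also: z-score of nuclear minus cytoplasmic ring GR-EGFP intensity difference per well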
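Schedule: 48 h induction, then 1 h compound, then 30 min agonist, 37 °C. Buffer or medium: tetracycline-free induction medium containing charcoal-stripped FBS. Reagent: 1.0 µM final dexamethasone stimulus. Evaluation: nuclear versus cytoplasmic GR-EGFP signal, averaged per well. Signal: high-content fluorescence imaging after fixation.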
Cl transport mod: modulates chloride dependent transport by human KCC2; 190,000 tested, 2.2% active; B-score of Tl+ flux slope (higher = more flux/activation; lower = inhibition) at 10 µM; KCC2 cells, thallium flux FluoZin-2 fluorescence;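 active = thallium flux slope and its plate-corrected score both differing from the plate sample mean at a set confidence after two filtering rounds, in either direction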;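 also: slope of fluorescence scaled to starting intensity during 10 to 20 s after thallium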
Autophagy mod: modulators of autophagy | calls only at 10 µM (by protocol) | MEF GFP-LC3 puncta imaging; test concentration mostly 10 µM | AID 463193 | 190,000 tested, 0.98% active;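 active = percentage of spot-positive cells more than 3 SD above its plate mean, without a fluorescence outlier flag or 80% toxicity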;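 also: spot-positive cell cutoff set from DMSO-treated cells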
DTT redox prof: compounds producing H2O2 with reducing agent – biochemical, NIH compound library profiling, artefact control for MLSCN library redox annotation, primary screen. AID 878. DTT-dependent redox cycling H2O2, phenol red/HRP absorbance; 100% = 100 µM peroxide control, 0% = buffer. 200,000 tested, 0.03% active. activation, % at 10 µM;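 active = activation of at least 50% relative to the plate's high and low controls in the primary single-dose screen; inactive = activation below 50%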;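 also: compound incubated with DTT at 0.8 mM final as the reducing agent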
ROMK mod: modulates human ROMK potassium channel activity; P48048; Tet-inducible ROMK, thallium flux fluorescence; actives lie on both sides; B-score at 10 µM; 130,000 tested, 2% active; AID 1918;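 active = signal ratio slope over the read window, or its plate-corrected B-score, at least 3 SD from the plate mean, either direction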;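 also: B-score of the F/F0 ratio slope over 7 to 12 s after thallium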
ROMK hit retest: human ROMK channel modulation, retest confirmation. shares compounds with ROMK mod. 3,000 tested, 54% active. AID 1917. ROMK thallium flux, fluorescence ratio; hits give low values. normalized thallium flux (F/F0 slope) at 10 µM;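 active = Flux at 10 µM at least 3 SD below or above vehicle control mean in one or both replicates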
The depositor's hits bear a star; i = inactive; ? = inconclusive; / = no result given; + = active, no number.

SMILES | Dynein cargo inh | Cl transport mod | Autophagy mod | DTT redox prof | ROMK mod | ROMK hit retest
O=c1[nH]c(C2CCN(S(=O)(=O)c3ccccc3)CC2)nc2c1nnn2Cc1ccccc1 | 1.3 | / | i | -1 | / | /
O=C(CSc1nnc(CCc2nc3ccccc3[nH]2)n1-c1ccccc1)NCc1ccccc1 | 0.021 | / | i | 0 | / | /
COC(Cn1c2c(c3cc(C)ccc31)CCCC2NCc1ccccc1)OC (stereo unspecified) | -0.67 | -0.67 | / | / | -3.9* | 0.066*
CCOC(=O)Cc1csc(NC(=O)c2ccc(C)cc2)n1 | 0.41 | -0.074 | i | 0 | -0.38 | /
COc1ccc(CCNC(=O)c2ccc(Cl)cc2Cl)cc1 | 0.1 | -0.037 | i | 0 | -0.72 | /
CCC1=NN2C(=N)/C(=C\c3ccc(SCc4ccco4)o3)C(=O)N=C2S1 | 0.18 | / | i | 1 | / | /
S=C(c1ccc2c(c1)OCO2)N1CCOCC1 | 0.52 | 1.3 | / | / | / | /
O=C(CN1CCC(O)(c2cccc(F)c2)CC1)NCCc1c[nH]c2ccccc12 | -0.62 | 0.45 | / | / | / | /
O=C1CN(C(=O)COC(=O)c2ccccc2NCc2ccco2)c2ccccc2N1 | -0.49 | 0.028 | i | 0 | -0.0011 | /
Cc1ccc(C(=O)N/C(=C\c2cccs2)C(=O)NCCc2c[nH]c3ccccc23)cc1 | -0.81 | -2.8 | i | 0 | / | /
CCN(C(=O)CSc1nnc2nc(C)cc(C)n12)c1ccccc1 | -0.49 | 0.12 | i | -1 | -0.48 | /
CC(NC(=O)/C(C#N)=C/c1cccs1)c1ccccc1 (stereo unspecified) | -0.078 | -0.072 | i | -1 | -4.6* | 0.054*
NC(=O)N/N=C/c1ccccc1OC(=O)c1ccccc1Br | 0.29 | 0.033 | i | 0 | -3.2* | 0.052*
CC(C)CN=C(NS(=O)(=O)c1ccccc1)C(Cl)(Cl)Cl | -2.7 | 1.2 | i | 0 | / | 0.05*
CCCCOc1ccc(CSCCN)cc1Cl | 1.4 | 0.45 | / | / | -3.2* | ?
CCOC(=O)c1c(CSc2ccc(C)cc2)n(C)c2cc(Br)c(O)c(CN(C)C)c12 | -1.5 | / | i | -1 | / | 0.051*
Cc1cccc(-c2nc(CN3CCCC(C(=O)NC4CCCCC4)C3)c(C)o2)c1 (stereo unspecified) | 0.44 | / | i | -6 | -2.5* | 0.066*
Cc1n[nH]c(=S)n(/N=C/c2ccccn2)c1=O | 0.46 | / | i | -1 | / | /
Cc1cccc(C)c1N=Cc1c(C(F)(F)F)[nH][nH]c1=O | -0.88 | 0.88 | i | -2 | 0.26 | /
CCCN1CCN(CCCNC(=O)c2cc3c(=O)[nH]c4ccccc4c3s2)CC1 | 0.0016 | -1.2 | i | -1 | -3.8* | 0.059*
CCCOc1cc(N(CC)CC)ccc1/C=C(/C#N)c1nc2ccc(C)cc2[nH]1 | -0.17 | -0.83 | + | -3 | -4.2* | 0.039*
Cc1cccc(-n2cc(-c3ccccc3)c3c(N4CCOCC4)ncnc32)c1 | 0.21 | 0.012 | i | 0 | 0.26 | /
N#C/C(=C/c1ccc(-c2ccc(S(N)(=O)=O)cc2)o1)C(=O)Nc1ccccc1 | -0.15 | 1.7 | i | 1 | / | /
Nc1nc(-c2ccccc2)cn1/N=C/c1ccccc1 | -0.14 | 0.022 | / | / | 7.3* | 0.089
O=C(NCc1ccco1)c1cnn2cccnc12 | 2.4 | 0.41 | i | 0 | -0.21 | /
SMILES | Dynein cargo inh | Cl transport mod | Autophagy mod | DTT redox prof | ROMK mod | ROMK hit retest
O/N=C1\CCCc2oc3c(c21)CCCC3 | -0.085 | / | i | 2 | / | 0.064*
C/C(=N/NC(=O)C1CCN(S(=O)(=O)c2ccc(C)cc2)CC1)c1cccc([N+](=O)[O-])c1 | -0.46 | -0.75 | i | 0 | -2.5* | 0.076
Cn1c(-c2ccccc2)c(/C=N/NC(=O)c2ccc(O)cc2)c2ccccc21 | -0.63 | -3.4 | / | / | / | 0.08
O=C(COC(=O)c1cc(-c2ccc(F)cc2)nc2ccccc12)NCC1CCCO1 (stereo unspecified) | 0.72 | -0.69 | i | 0 | -4.4* | 0.066*
Cc1cc2c(ccc3c2no[n+]3[O-])nn1 | 0.2 | 0.35 | i | 1 | 2.7* | 0.072
CCN(NC(=O)C(O)(c1ccccc1)c1ccccc1)C(=O)c1ccccc1 | 0.15 | -0.86 | i | 0 | / | /
Cc1cc(C)c2[nH]c(=O)c(CN(Cc3ccc4c(c3)OCO4)Cc3nnnn3C3CCCC3)cc2c1 | -0.19 | -0.088 | i | 2 | -3.2* | ?

Assay outcomes (PubChem)
